Experimental data as given in ChEMBL document CHEMBL1122443, “Synthesis and antitumor evaluation of selected 5,6-disubstituted 1(2)H-indazole-4,7-diones” (1983).
The source made the active and inactive calls. No cut-off for these calls is given here.

Assays:
Mus musculus [1] = experiment: Average days survived for treated / average days survived for control at 1 (mg/kg); 10.2/9.2; format: functional
Mus musculus [2] = experiment: Antitumor activity in CF1 mice bearing Ehrlich ascites carcinoma measured as percentage inhibition at 3 mg/kg; format: functional
In short: (§1)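 Ehrlich ascites model in male CF1 mice (22–25 g): 2 × 10⁶ cells ip on day 0, ip dosing days 1–8, kill on day 9. Percent inhibition = 100 − [(treated volume × treated ascrit)/(control volume × control ascrit)]. Greater than 80% was taken as significant. Vehicle was 0.05% Tween 80, alone or with 5% absolute EtOH. 6-Mercaptopurine was the positive control.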

Mus musculus [3] = experiment: Antitumor activity in CF1 mice bearing Ehrlich ascites carcinoma measured as survivors on day 9 at 3 mg/kg; 3/6; format: functional
Mus musculus [4] = experiment: Antitumor activity in CF1 mice bearing Ehrlich ascites carcinoma measured as percent ascrit packed cell volume at 3 mg/kg; format: functional
In short: (§2)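 Male CF1 mice (22–25 g) received 2 × 10⁶ Ehrlich carcinoma cells ip on day 0. Dosing was ip daily on days 1–8, with sacrifice on day 9. Ascites fluid volume per mouse and ascrit (packed cell volume) were measured for each group. Vehicle was 0.05% Tween 80, or 5% absolute EtOH in 0.05% Tween 80, used for both compound and control. 6-Mercaptopurine was the positive control.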

Mus musculus [5] = experiment: Anti tumor activity in mice bearing lymphocytic leukemia P-388 at 1 mg/kg; format: functional
In short: (§3)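 Male BDF1 mice (20–23 g) were inoculated ip with 1 × 10⁶ P-388 leukemia cells on day 0. Compound was given ip once daily on days 1–14 in 0.05% Tween 80 vehicle, with a vehicle control group and 5-fluorouracil as positive control. Activity was scored as % T/C, average days survived treated/control, with >125% taken as significant.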

Mus musculus [6] = experiment: Antitumor activity in CF1 mice bearing Ehrlich ascites carcinoma measured as survivors on day 9 at 5 mg/kg; 5/5; format: functional
Mus musculus [7] = experiment: Antitumor activity in CF1 mice bearing Ehrlich ascites carcinoma measured as ascites volume at 5 mg/kg; format: functional; in short: as §2
Mus musculus [8] = experiment: Antitumor activity in CF1 mice bearing Ehrlich ascites carcinoma measured as percent ascrit packed cell volume at 5 mg/kg; format: functional; in short: as §2
Mus musculus [9] = experiment: Antitumor activity in CF1 mice bearing Ehrlich ascites carcinoma measured as percentage inhibition at 5 mg/kg; format: functional; in short: as §1
Mus musculus [10] = experiment: Antitumor activity in CF1 mice bearing Ehrlich ascites carcinoma measured as ascites volume at 3 mg/kg; format: functional; in short: as §2
Mus musculus [11] = experiment: Anti tumor activity in mice bearing lymphocytic leukemia P-388 at 3 mg/kg; format: functional; in short: as §3
Mus musculus [12] = experiment: Anti tumor activity in mice bearing lymphocytic leukemia P-388 at 10 mg/kg; Toxic; format: functional, organism-based; parameters: dose 10 mg/kg; in short: as §3
Mus musculus [13] = experiment: Anti tumor activity in mice bearing lymphocytic leukemia P-388 at 2 mg/kg; format: functional; in short: as §3
Mus musculus [14] = experiment: Antitumor activity in CF1 mice bearing Ehrlich ascites carcinoma measured as percentage inhibition at 1 mg/kg; format: functional
In short: (§4)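 In the Ehrlich ascites model, male CF1 mice (22–25 g) received 2 × 10⁶ cells ip on day 0 and compound ip on days 1–8, with a vehicle of 0.05% Tween 80 ± 5% EtOH. Ascites volume and ascrit were taken on day 9. % inhibition = 100 − [(vol × ascrit, treated)/(vol × ascrit, control)], with >80% taken as significant.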

Mus musculus [15] = experiment: Average days survived for treated / average days survived for control at 1 (mg/kg); 13.3/9.2; format: functional
Mus musculus [16] = experiment: Antitumor activity in CF1 mice bearing Ehrlich ascites carcinoma measured as percent ascrit packed cell volume at 1 mg/kg; format: functional
In short: (§5)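 CF1 male mice (22–25 g) were inoculated ip with 2 × 10⁶ Ehrlich cells on day 0 and treated ip on days 1–8 in 0.05% Tween 80 or 5% EtOH/0.05% Tween 80 vehicle. On day 9 the mice were sacrificed, and the ascrit (packed cell volume) of the ascites fluid was determined.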

Mus musculus [17] = experiment: Antitumor activity in CF1 mice bearing Ehrlich ascites carcinoma measured as percent ascrit packed cell volume at 0.5 mg/kg; format: functional; in short: as §5
Mus musculus [18] = experiment: Average days survived for treated / average days survived for control at 0.5 (mg/kg); 10.5/9.2; format: functional
Mus musculus [19] = experiment: Anti tumor activity in mice bearing lymphocytic leukemia P-388 at 0.5 mg/kg; format: functional; in short: as §3
Mus musculus [20] = experiment: Antitumor activity in CF1 mice bearing Ehrlich ascites carcinoma measured as ascites volume at 0.5 mg/kg; format: functional
In short: (§6)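 Ehrlich ascites cells (2 × 10⁶) were implanted ip in male CF1 mice (22–25 g) on day 0. Dosing was ip on days 1–8 in 0.05% Tween 80 or 5% EtOH/0.05% Tween 80, with vehicle controls. Mice were killed on day 9, and ascites fluid volume per mouse was measured.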

Mus musculus [21] = experiment: Antitumor activity in CF1 mice bearing Ehrlich ascites carcinoma measured as survivors on day 9 at 1 mg/kg; 6/6; format: functional
Mus musculus [22] = experiment: Average days survived for treated / average days survived for control at 3 (mg/kg); 10.2/9.2; format: functional
Mus musculus [23] = experiment: Anti tumor activity in mice bearing lymphocytic leukemia P-388 at 5 mg/kg; format: functional; in short: as §3
Mus musculus [24] = experiment: Antitumor activity in CF1 mice bearing Ehrlich ascites carcinoma measured as survivors on day 9 at 0.5 mg/kg; 5/6; format: functional
Mus musculus [25] = experiment: Antitumor activity in CF1 mice bearing Ehrlich ascites carcinoma measured as ascites volume at 1 mg/kg; format: functional; in short: as §6
Mus musculus [26] = experiment: Average days survived for treated / average days survived for control at 5 (mg/kg); 11/9.2; format: functional
Mus musculus [27] = experiment: Antitumor activity in CF1 mice bearing Ehrlich ascites carcinoma measured as percentage inhibition at 0.5 mg/kg; IA= inactive; format: functional, organism-based; parameters: dose 0.5 mg/kg; in short: as §4
Mus musculus [28] = experiment: Antitumor activity in CF1 mice bearing Ehrlich ascites carcinoma measured as survivors on day 9 at 5 mg/kg; 6/6; format: functional
Mus musculus [29] = experiment: Average days survived for treated / average days survived for control at 2 (mg/kg); 12.6/9.2; format: functional
Mus musculus [30] = experiment: Antitumor activity in CF1 mice bearing Ehrlich ascites carcinoma measured as ascites volume at 8 mg/kg; format: functional; in short: as §2
Mus musculus [31] = experiment: Antitumor activity in CF1 mice bearing Ehrlich ascites carcinoma measured as percentage inhibition at 3 mg/kg; IA= inactive; format: functional, organism-based; parameters: dose 3 mg/kg; in short: as §4
Mus musculus [32] = experiment: Antitumor activity in CF1 mice bearing Ehrlich ascites carcinoma measured as survivors on day 9 at 3 mg/kg; 5/6; format: functional
Mus musculus [33] = experiment: Antitumor activity in CF1 mice bearing Ehrlich ascites carcinoma measured as survivors on day 9 at 8 mg/kg; 4/6; format: functional
Mus musculus [34] = experiment: Antitumor activity in CF1 mice bearing Ehrlich ascites carcinoma measured as percent ascrit packed cell volume at 8 mg/kg; format: functional; in short: as §2
Mus musculus [35] = experiment: Antitumor activity in CF1 mice bearing Ehrlich ascites carcinoma measured as survivors on day 9 at 5 mg/kg; 4/6; format: functional
Mus musculus [36] = experiment: Antitumor activity in CF1 mice bearing Ehrlich ascites carcinoma measured as percentage inhibition at 8 mg/kg; format: functional; in short: as §1

Cc1noc2c1C(=O)C(Cl)=C(Cl)C2=O
Average survival (days) (Mus musculus [1]): 10.2 | inhibition in vivo at 3 mg/kg (Mus musculus [2]): 100% | Survivors (Mus musculus [3]): 3 | packed cell volume (Mus musculus [4]): 0% | T/C (Mus musculus [5]): 111% | Survivors (Mus musculus [6]): 5 | ascites volume (Mus musculus [7]): 0 ml mouse-1 | packed cell volume (Mus musculus [8]): 0% | inhibition in vivo at 5 mg/kg (Mus musculus [9]): 100% | ascites volume (Mus musculus [10]): 0 ml mouse-1

O=C1C(N2CC2)=C(Cl)C(=O)c2n[nH]cc21
T/C (Mus musculus [11]): 111% | T/C (Mus musculus [12]): Toxic | T/C (Mus musculus [13]): 137% | inhibition in vivo at 1 mg/kg (Mus musculus [14]): 95% | Average survival (days) (Mus musculus [15]): 13.3 | packed cell volume (Mus musculus [16]): 5.8% | T/C (Mus musculus [5]): 145% | packed cell volume (Mus musculus [17]): 44% | Average survival (days) (Mus musculus [18]): 10.5 | T/C (Mus musculus [19]): 114% | ascites volume (Mus musculus [20]): 0.38 ml mouse-1 | Survivors (Mus musculus [21]): 6 | Average survival (days) (Mus musculus [22]): 10.2 | T/C (Mus musculus [23]): 120% | Survivors (Mus musculus [24]): 5 | ascites volume (Mus musculus [25]): 0.32 ml mouse-1 | Average survival (days) (Mus musculus [26]): 11 | ascites volume (Mus musculus [7]): 0.15 ml mouse-1 | inhibition (Mus musculus [27]): inactive | packed cell volume (Mus musculus [8]): 49.4% | inhibition in vivo at 5 mg/kg (Mus musculus [9]): 92.5% | Survivors (Mus musculus [28]): 6 | Average survival (days) (Mus musculus [29]): 12.6

CC(=O)NC1=C(Cl)C(=O)c2c(cnn2C(C)=O)C1=O
packed cell volume (Mus musculus [4]): 45.5% | ascites volume (Mus musculus [30]): 0.75 ml mouse-1 | inhibition (Mus musculus [31]): inactive | Survivors (Mus musculus [32]): 5 | Survivors (Mus musculus [33]): 4 | packed cell volume (Mus musculus [34]): 31.7% | ascites volume (Mus musculus [7]): 0.3 ml mouse-1 | packed cell volume (Mus musculus [8]): 5.9% | inhibition in vivo at 5 mg/kg (Mus musculus [9]): 95.6% | Survivors (Mus musculus [35]): 4 | ascites volume (Mus musculus [10]): 2.9 ml mouse-1 | inhibition in vivo at 8 mg/kg (Mus musculus [36]): 25.5%
